Measurements: ChEMBL document CHEMBL4689842, “EUbOPEN Chemogenomics Library wave 1” (2021)

System: HEK-293T
Test: Multiplex assay against HEK293T;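 for Population Tubulin-Different-Phenotype (%): share of the cells with healthy nuclei that show this phenotype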
Type: toxicity, cell-based
Conditions: human
In short: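 Cells were classed with CellPathfinder machine-learning gating, first as Hoechst high-intensity objects or normal cells, then (normal cells) as healthy, pyknosed or fragmented nuclei, and finally (pyknosed cells) as mitotic or apoptotic. Staining of live cells at seeding used Hoechst33342, BioTracker Green Microtubule Cytoskeleton Dye, MitoTracker Red and Annexin V Alexa Fluor 680, with imaging on a CQ1 microscope at 37°C and 5% CO2 after compound addition. Tubulin, mitochondrial-mass and membrane-permeability phenotypes are per cents of healthy-nucleus cells.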

[1] = 12 h, 1 µM, compound concentration 1 uM, replicate 1
[2] = 12 h, 1 µM, compound concentration 1 uM, replicate 2
[3] = 12 h, 10 µM, compound concentration 10 uM, replicate 1
[4] = 12 h, 10 µM, compound concentration 10 uM, replicate 2
[5] = 24 h, 1 µM, compound concentration 1 uM, replicate 1
[6] = 24 h, 1 µM, compound concentration 1 uM, replicate 2
[7] = 24 h, 10 µM, compound concentration 10 uM, replicate 1
[8] = 24 h, 10 µM, compound concentration 10 uM, replicate 2
[9] = 48 h, 1 µM, compound concentration 1 uM, replicate 1
[10] = 48 h, 1 µM, compound concentration 1 uM, replicate 2
[11] = 48 h, 10 µM, compound concentration 10 uM, replicate 1
[12] = 48 h, 10 µM, compound concentration 10 uM, replicate 2

## CN(C)C(=O)N[C@H]1CC[C@H](CCN2CCN(c3cccc(Cl)c3Cl)CC2)CC1.Cl [CARIPRAZINE HYDROCHLORIDE]
[1]
  Population Apoptotic (%): 48%
  Population Fragmented Nuclei (%): 12%
  Population Healthy Nuclei (%): 44%
  Population Hoechst High Intensity Objects (%): 13%
  Population Membrane Permeable-Phenotype (%): 1%
  Population Mitochondria Different-Phenotype (%): 88%
  Population Mitotic Cells (%): 51%
  Population Normal (%): 86%
  Population Pyknosed Nuclei (%): 42%
  Population Tubulin-Different-Phenotype (%): 59%
  Total Cell Count: 326
[2]
  Population Apoptotic (%): 20%
  Population Fragmented Nuclei (%): 4%
  Population Healthy Nuclei (%): 42%
  Population Hoechst High Intensity Objects (%): 4%
  Population Membrane Permeable-Phenotype (%): 2%
  Population Mitochondria Different-Phenotype (%): 32%
  Population Mitotic Cells (%): 79%
  Population Normal (%): 95%
  Population Pyknosed Nuclei (%): 53%
  Population Tubulin-Different-Phenotype (%): 24%
  Total Cell Count: 213
[3]
  Population Apoptotic (%): 85%
  Population Fragmented Nuclei (%): 7%
  Population Healthy Nuclei (%): 25%
  Population Hoechst High Intensity Objects (%): 15%
  Population Membrane Permeable-Phenotype (%): 1%
  Population Mitochondria Different-Phenotype (%): 98%
  Population Mitotic Cells (%): 14%
  Population Normal (%): 84%
  Population Pyknosed Nuclei (%): 67%
  Population Tubulin-Different-Phenotype (%): 98%
  Total Cell Count: 285
[4]
  Population Apoptotic (%): 83%
  Population Fragmented Nuclei (%): 4%
  Population Healthy Nuclei (%): 16%
  Population Hoechst High Intensity Objects (%): 6%
  Population Membrane Permeable-Phenotype (%): 6%
  Population Mitochondria Different-Phenotype (%): 96%
  Population Mitotic Cells (%): 16%
  Population Normal (%): 93%
  Population Pyknosed Nuclei (%): 79%
  Population Tubulin-Different-Phenotype (%): 93%
  Total Cell Count: 210
[5]
  Population Apoptotic (%): 46%
  Population Fragmented Nuclei (%): 14%
  Population Healthy Nuclei (%): 57%
  Population Hoechst High Intensity Objects (%): 11%
  Population Membrane Permeable-Phenotype (%): 1%
  Population Mitochondria Different-Phenotype (%): 77%
  Population Mitotic Cells (%): 53%
  Population Normal (%): 88%
  Population Pyknosed Nuclei (%): 27%
  Population Tubulin-Different-Phenotype (%): 55%
  Total Cell Count: 379
[6]
  Population Apoptotic (%): 12%
  Population Fragmented Nuclei (%): 2%
  Population Healthy Nuclei (%): 63%
  Population Hoechst High Intensity Objects (%): 2%
  Population Membrane Permeable-Phenotype (%): 4%
  Population Mitochondria Different-Phenotype (%): 34%
  Population Mitotic Cells (%): 87%
  Population Normal (%): 97%
  Population Pyknosed Nuclei (%): 33%
  Population Tubulin-Different-Phenotype (%): 33%
  Total Cell Count: 275
[7]
  Population Apoptotic (%): 90%
  Population Fragmented Nuclei (%): 11%
  Population Healthy Nuclei (%): 29%
  Population Hoechst High Intensity Objects (%): 14%
  Population Membrane Permeable-Phenotype (%): 0%
  Population Mitochondria Different-Phenotype (%): 98%
  Population Mitotic Cells (%): 9%
  Population Normal (%): 85%
  Population Pyknosed Nuclei (%): 59%
  Population Tubulin-Different-Phenotype (%): 100%
  Total Cell Count: 289
[8]
  Population Apoptotic (%): 87%
  Population Fragmented Nuclei (%): 3%
  Population Healthy Nuclei (%): 37%
  Population Hoechst High Intensity Objects (%): 7%
  Population Membrane Permeable-Phenotype (%): 2%
  Population Mitochondria Different-Phenotype (%): 97%
  Population Mitotic Cells (%): 12%
  Population Normal (%): 92%
  Population Pyknosed Nuclei (%): 58%
  Population Tubulin-Different-Phenotype (%): 96%
  Total Cell Count: 241
[9]
  Population Apoptotic (%): 29%
  Population Fragmented Nuclei (%): 9%
  Population Healthy Nuclei (%): 78%
  Population Hoechst High Intensity Objects (%): 7%
  Population Membrane Permeable-Phenotype (%): 0%
  Population Mitochondria Different-Phenotype (%): 37%
  Population Mitotic Cells (%): 70%
  Population Normal (%): 92%
  Population Pyknosed Nuclei (%): 12%
  Total Cell Count: 609
[10]
  Population Apoptotic (%): 10%
  Population Fragmented Nuclei (%): 6%
  Population Healthy Nuclei (%): 80%
  Population Hoechst High Intensity Objects (%): 2%
  Population Membrane Permeable-Phenotype (%): 2%
  Population Mitochondria Different-Phenotype (%): 15%
  Population Mitotic Cells (%): 89%
  Population Normal (%): 97%
  Population Pyknosed Nuclei (%): 13%
  Population Tubulin-Different-Phenotype (%): 35%
  Total Cell Count: 516
[11]
  Population Apoptotic (%): 78%
  Population Fragmented Nuclei (%): 16%
  Population Healthy Nuclei (%): 41%
  Population Hoechst High Intensity Objects (%): 15%
  Population Membrane Permeable-Phenotype (%): 0%
  Population Mitochondria Different-Phenotype (%): 99%
  Population Mitotic Cells (%): 21%
  Population Normal (%): 84%
  Population Pyknosed Nuclei (%): 42%
  Population Tubulin-Different-Phenotype (%): 94%
  Total Cell Count: 342
[12]
  Population Apoptotic (%): 82%
  Population Fragmented Nuclei (%): 7%
  Population Healthy Nuclei (%): 51%
  Population Hoechst High Intensity Objects (%): 6%
  Population Mitochondria Different-Phenotype (%): 95%
  Population Mitotic Cells (%): 17%
  Population Normal (%): 93%
  Population Pyknosed Nuclei (%): 41%
  Population Tubulin-Different-Phenotype (%): 92%
  Total Cell Count: 274
